Measured values taken from ChEMBL document CHEMBL1649446, “Comparative antipneumococcal activities of sulopenem and other drugs” (2009).
Values after ≈ are worked out from the molar mass of the structure shown.

How the values were obtained:
Type in all cases: functional
Streptococcus pneumoniae [1] = experiment: Antimicrobial activity against Streptococcus pneumoniae isolate 3791 by agar dilution method
Procedure, shortened: (§1)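 Agar dilution MIC on Mueller-Hinton agar with 5% sheep blood, inocula 10^4 CFU/spot; amoxicillin-clavulanate combined 1:2; S. pneumoniae ATCC 49619 quality control each run.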

Streptococcus pneumoniae [2] = experiment: Antimicrobial activity against Streptococcus pneumoniae isolate 3260 by agar dilution method
Streptococcus pneumoniae [3] = experiment: Antimicrobial activity against Streptococcus pneumoniae 10 by time-kill analysis
Procedure, shortened: (§2)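 Time-kill in cation-adjusted Mueller-Hinton broth with 5% lysed horse blood; inocula 5 × 105 to 5 × 10^6 CFU/ml; drugs at MIC, 2× and 4× MIC; 35°C shaking water bath; viable counts at 0, 3, 6, 12, 24 h. Bactericidal = ≥3 log10 CFU/ml (99.9%) drop from original inoculum; 90%/99%/99.9% killing scored per strain.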

Streptococcus pneumoniae [4] = experiment: Antimicrobial activity against Streptococcus pneumoniae isolate 1424 by agar dilution method; procedure, shortened: as §1
Streptococcus pneumoniae [5] = experiment: Antimicrobial activity against Streptococcus pneumoniae isolate 37 by agar dilution method; procedure, shortened: as §1
Streptococcus pneumoniae [6] = experiment: Antimicrobial activity against Streptococcus pneumoniae isolate 4755 by agar dilution method; procedure, shortened: as §1
Streptococcus pneumoniae [7] = experiment: Antimicrobial activity against Streptococcus pneumoniae isolate 1055 by agar dilution method
Streptococcus pneumoniae [8] = experiment: Antimicrobial activity against Streptococcus pneumoniae isolate 2880 by agar dilution method; procedure, shortened: as §1
Streptococcus pneumoniae [9] = experiment: Antimicrobial activity against Streptococcus pneumoniae isolate 1394 by agar dilution method
Streptococcus pneumoniae [10] = experiment: Antimicrobial activity against Streptococcus pneumoniae isolate 3275 by agar dilution method; procedure, shortened: as §1
Streptococcus pneumoniae [11] = experiment: Antimicrobial activity against penicillin-resistant Streptococcus pneumoniae by agar dilution method; procedure, shortened: as §1
Streptococcus pneumoniae [12] = experiment: Antimicrobial activity against Streptococcus pneumoniae isolate 3263 by agar dilution method
Streptococcus pneumoniae [13] = experiment: Antimicrobial activity against Streptococcus pneumoniae 1 by time-kill analysis
Procedure, shortened: as §2, with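 “12 and” for “12,”, “if” for “=”, “reduction” for “drop”, “90% and 99%” for “90%/99%/99.9%”, “also scored.” for “scored per strain.”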

Streptococcus pneumoniae [14] = experiment: Antimicrobial activity against Streptococcus pneumoniae isolate 2617 by agar dilution method; procedure, shortened: as §1
Streptococcus pneumoniae [15] = experiment: Antimicrobial activity against Streptococcus pneumoniae 11 by time-kill analysis; procedure, shortened: as §2
Streptococcus pneumoniae [16] = experiment: Antimicrobial activity against Streptococcus pneumoniae 12 by time-kill analysis; procedure, shortened: as §2
Streptococcus pneumoniae [17] = experiment: Antimicrobial activity against Streptococcus pneumoniae 8 by time-kill analysis; procedure, shortened: as §2
Streptococcus pneumoniae [18] = experiment: Antimicrobial activity against Streptococcus pneumoniae isolate 4747 by agar dilution method; procedure, shortened: as §1
Streptococcus pneumoniae [19] = experiment: Antimicrobial activity against penicillin-intermediate Streptococcus pneumoniae by agar dilution method
Streptococcus pneumoniae [20] = experiment: Antimicrobial activity against Streptococcus pneumoniae 6 by time-kill analysis; procedure, shortened: as §2
Streptococcus pneumoniae [21] = experiment: Antimicrobial activity against Streptococcus pneumoniae isolate 3282 by agar dilution method
Streptococcus pneumoniae [22] = experiment: Antimicrobial activity against Streptococcus pneumoniae isolate 1146 by agar dilution method; procedure, shortened: as §1
Streptococcus pneumoniae [23] = experiment: Antimicrobial activity against Streptococcus pneumoniae isolate 3455 by agar dilution method
Streptococcus pneumoniae [24] = experiment: Antimicrobial activity against Streptococcus pneumoniae 4 by time-kill analysis; procedure, shortened: as §2
Streptococcus pneumoniae [25] = experiment: Antimicrobial activity against Streptococcus pneumoniae isolate 2686 by agar dilution method; procedure, shortened: as §1
Streptococcus pneumoniae [26] = experiment: Antimicrobial activity against Streptococcus pneumoniae 3 by time-kill analysis; procedure, shortened: as §2
Streptococcus pneumoniae [27] = experiment: Antimicrobial activity against Streptococcus pneumoniae isolate 3374 by agar dilution method; procedure, shortened: as §1
Streptococcus pneumoniae [28] = experiment: Antimicrobial activity against Streptococcus pneumoniae isolate 3481 by agar dilution method; procedure, shortened: as §1
Streptococcus pneumoniae [29] = experiment: Antimicrobial activity against Streptococcus pneumoniae isolate 1147 by agar dilution method; procedure, shortened: as §1
Streptococcus pneumoniae [30] = experiment: Antimicrobial activity against Streptococcus pneumoniae isolate 1384 by agar dilution method; procedure, shortened: as §1
Streptococcus pneumoniae [31] = experiment: Antimicrobial activity against Streptococcus pneumoniae isolate 24 by agar dilution method
Streptococcus pneumoniae [32] = experiment: Antimicrobial activity against Streptococcus pneumoniae isolate 3458 by agar dilution method
Streptococcus pneumoniae [33] = experiment: Antimicrobial activity against Streptococcus pneumoniae 5 by time-kill analysis
Procedure, shortened: as §2, with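 “12 and” for “12,”, “if” for “=”, “reduction” for “drop”, “90% and 99%” for “90%/99%/99.9%”, “also scored.” for “scored per strain.”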

Streptococcus pneumoniae [34] = experiment: Antimicrobial activity against Streptococcus pneumoniae isolate 33 by agar dilution method; procedure, shortened: as §1
Streptococcus pneumoniae [35] = experiment: Antimicrobial activity against Streptococcus pneumoniae isolate 3681 by agar dilution method; procedure, shortened: as §1
Streptococcus pneumoniae [36] = experiment: Antimicrobial activity against Streptococcus pneumoniae isolate 2688 by agar dilution method; procedure, shortened: as §1
Streptococcus pneumoniae [37] = experiment: Antimicrobial activity against Streptococcus pneumoniae 7 by time-kill analysis; procedure, shortened: as §2
Streptococcus pneumoniae [38] = experiment: Antimicrobial activity against Streptococcus pneumoniae isolate 2874 by agar dilution method; procedure, shortened: as §1
Streptococcus pneumoniae [39] = experiment: Antimicrobial activity against Streptococcus pneumoniae isolate 3412 by agar dilution method; procedure, shortened: as §1
Streptococcus pneumoniae [40] = experiment: Antimicrobial activity against Streptococcus pneumoniae isolate 3587 by agar dilution method
Streptococcus pneumoniae [41] = experiment: Antimicrobial activity against Streptococcus pneumoniae 9 by time-kill analysis
Procedure, shortened: as §2, with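 “12 and” for “12,”, “if” for “=”, “reduction” for “drop”, “90% and 99%” for “90%/99%/99.9%”, “also scored.” for “scored per strain.”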

Streptococcus pneumoniae [42] = experiment: Antimicrobial activity against Streptococcus pneumoniae 2 by time-kill analysis; procedure, shortened: as §2
Streptococcus pneumoniae [43] = experiment: Antimicrobial activity against penicillin-susceptible Streptococcus pneumoniae by agar dilution method
Streptococcus pneumoniae [44] = experiment: Antimicrobial activity against Streptococcus pneumoniae isolate 1564 by agar dilution method
Streptococcus pneumoniae [45] = experiment: Antimicrobial activity against Streptococcus pneumoniae 19A by agar dilution method; procedure, shortened: as §1
Streptococcus pneumoniae [46] = experiment: Antimicrobial activity against Streptococcus pneumoniae isolate 3346 by agar dilution method
Streptococcus pneumoniae [47] = experiment: Antimicrobial activity against Streptococcus pneumoniae isolate 1397 by agar dilution method; procedure, shortened: as §1

## COc1c(N2CCNC(C)C2)c(F)cc2c(=O)c(C(=O)O)cn(C3CC3)c12 (stereo unspecified) [GATIFLOXACIN]
Streptococcus pneumoniae [1]
  MIC: 0.5 µg/mL (≈ 1.33 µM)
Streptococcus pneumoniae [2]
  MIC: 0.125 µg/mL (≈ 0.333 µM)
Streptococcus pneumoniae [3]
  MIC: 0.25 µg/mL (≈ 0.666 µM)
Streptococcus pneumoniae [4]
  MIC: 0.25 µg/mL (≈ 0.666 µM)
Streptococcus pneumoniae [5]
  MIC: 0.5 µg/mL (≈ 1.33 µM)
Streptococcus pneumoniae [6]
  MIC: 0.25 µg/mL (≈ 0.666 µM)
Streptococcus pneumoniae [7]
  MIC: 16 µg/mL (≈ 42.6 µM)
Streptococcus pneumoniae [8]
  MIC: 0.25 µg/mL (≈ 0.666 µM)
Streptococcus pneumoniae [9]
  MIC: 0.5 µg/mL (≈ 1.33 µM)
Streptococcus pneumoniae [10]
  MIC: 0.25 µg/mL (≈ 0.666 µM)
Streptococcus pneumoniae [11]
  MIC50: 0.5 µg/mL (≈ 1.33 µM)
  MIC90: 1 µg/mL (≈ 2.66 µM)
Streptococcus pneumoniae [12]
  MIC: 0.25 µg/mL (≈ 0.666 µM)
Streptococcus pneumoniae [13]
  MIC: 4 µg/mL (≈ 10.7 µM)
Streptococcus pneumoniae [14]
  MIC: 0.5 µg/mL (≈ 1.33 µM)
Streptococcus pneumoniae [15]
  MIC: 0.5 µg/mL (≈ 1.33 µM)
Streptococcus pneumoniae [16]
  MIC: 0.25 µg/mL (≈ 0.666 µM)
Streptococcus pneumoniae [17]
  MIC: 0.25 µg/mL (≈ 0.666 µM)
Streptococcus pneumoniae [18]
  MIC: 0.125 µg/mL (≈ 0.333 µM)
Streptococcus pneumoniae [19]
  MIC50: 0.25 µg/mL (≈ 0.666 µM)
  MIC90: 0.5 µg/mL (≈ 1.33 µM)
Streptococcus pneumoniae [20]
  MIC: 0.25 µg/mL (≈ 0.666 µM)
Streptococcus pneumoniae [21]
  MIC: 0.125 µg/mL (≈ 0.333 µM)
Streptococcus pneumoniae [22]
  MIC: 2 µg/mL (≈ 5.33 µM)
Streptococcus pneumoniae [23]
  MIC: 0.5 µg/mL (≈ 1.33 µM)
Streptococcus pneumoniae [24]
  MIC: 4 µg/mL (≈ 10.7 µM)
Streptococcus pneumoniae [25]
  MIC: 0.25 µg/mL (≈ 0.666 µM)
Streptococcus pneumoniae [26]
  MIC: 0.25 µg/mL (≈ 0.666 µM)
Streptococcus pneumoniae [27]
  MIC: 0.25 µg/mL (≈ 0.666 µM)
Streptococcus pneumoniae [28]
  MIC: 0.25 µg/mL (≈ 0.666 µM)
Streptococcus pneumoniae [29]
  MIC: 4 µg/mL (≈ 10.7 µM)
Streptococcus pneumoniae [30]
  MIC: 0.5 µg/mL (≈ 1.33 µM)
Streptococcus pneumoniae [31]
  MIC: 0.5 µg/mL (≈ 1.33 µM)
Streptococcus pneumoniae [32]
  MIC: 0.5 µg/mL (≈ 1.33 µM)
Streptococcus pneumoniae [33]
  MIC: 0.5 µg/mL (≈ 1.33 µM)
Streptococcus pneumoniae [34]
  MIC: 0.5 µg/mL (≈ 1.33 µM)
Streptococcus pneumoniae [35]
  MIC: 0.5 µg/mL (≈ 1.33 µM)
Streptococcus pneumoniae [36]
  MIC: 0.5 µg/mL (≈ 1.33 µM)
Streptococcus pneumoniae [37]
  MIC: 0.5 µg/mL (≈ 1.33 µM)
Streptococcus pneumoniae [38]
  MIC: 0.5 µg/mL (≈ 1.33 µM)
Streptococcus pneumoniae [39]
  MIC: 0.25 µg/mL (≈ 0.666 µM)
Streptococcus pneumoniae [40]
  MIC: 0.25 µg/mL (≈ 0.666 µM)
Streptococcus pneumoniae [41]
  MIC: 0.5 µg/mL (≈ 1.33 µM)
Streptococcus pneumoniae [42]
  MIC: 0.25 µg/mL (≈ 0.666 µM)
Streptococcus pneumoniae [43]
  MIC50: 0.5 µg/mL (≈ 1.33 µM)
  MIC90: 4 µg/mL (≈ 10.7 µM)
Streptococcus pneumoniae [44]
  MIC: 0.5 µg/mL (≈ 1.33 µM)
Streptococcus pneumoniae [45]
  MIC50: 0.5 µg/mL (≈ 1.33 µM)
  MIC90: 0.5 µg/mL (≈ 1.33 µM)
Streptococcus pneumoniae [46]
  MIC: 0.125 µg/mL (≈ 0.333 µM)
Streptococcus pneumoniae [47]
  MIC: 0.5 µg/mL (≈ 1.33 µM)
